Source: ChEMBL document CHEMBL1157020, “Antihyperglycemic activity of naphthylchalcones” (2010)
The source made the active and inactive calls. The rule behind the calls is not given here.

Columns and labels:
Rattus norvegicus [1] = assay: Antidiabetic activity in hyperglycemic normal Wistar rat assessed as reduction of serum glucose level at 10 mg/kg, po up to 180 mins by glucose oxidase method; type: functional, organism-based; design: dose 10 mg/kg
Summary of the method: (§1)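 Male Wistar rats (180–210 g), fasted 16 h, given glucose 4 g/kg (8.9 M) plus compound 10 mg/kg in corn oil by oral gavage (0.5 mL); vehicle-treated and glucose-only controls. Tail-vein blood centrifuged, serum glucose by glucose oxidase before and at 15, 30, 60, 180 min. Lowering expressed versus hyperglycemic control; mean ± S.E.M., n = 8.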

Rattus norvegicus [2] = assay: Antidiabetic activity in hyperglycemic normal Wistar rat assessed as potentiation of glucose-induced serum insulin level at 10 mg/kg, po after 30 mins by ELISA relative control; type: functional
Summary of the method: (§2)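 Male Wistar rats (180–210 g), fasted 16 h, orally loaded with glucose 4 g/kg plus compound 10 mg/kg in corn oil by gavage; euglycemic and hyperglycemic control groups. Serum insulin by rat insulin ELISA (range 0.2–10 ng/mL; intra/inter-assay CV 3.22/6.95), absorbance 450 nm against standard curve. Increase versus hyperglycemic control at matched times; mean ± SEM, n = 8.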

Rattus norvegicus [3] = assay: Antidiabetic activity in hyperglycemic normal Wistar rat assessed as potentiation of glucose-induced serum insulin level at 10 mg/kg, po after 60 mins by ELISA relative control; type: functional; summary of the method: as §2
Rattus norvegicus [4] = assay: Antidiabetic activity in hyperglycemic normal Wistar rat assessed as potentiation of glucose-induced serum insulin level at 10 mg/kg, po by ELISA relative control; type: functional, organism-based; design: dose 10 mg/kg; summary of the method: as §2
Rattus norvegicus [5] = assay: Antidiabetic activity in hyperglycemic normal Wistar rat assessed as reduction of serum glucose level at 10 mg/kg, po after 15 mins by glucose oxidase method relative to control; type: functional; design: scale not given: the % may be the effect or the level left; summary of the method: as §1
Rattus norvegicus [6] = assay: Antidiabetic activity in hyperglycemic normal Wistar rat assessed as reduction of serum glucose level at 10 mg/kg, po after 30 mins by glucose oxidase method relative to control; type: functional; design: scale not given: the % may be the effect or the level left; summary of the method: as §1
Rattus norvegicus [7] = assay: Antidiabetic activity in hyperglycemic normal Wistar rat assessed as reduction of serum glucose level at 10 mg/kg, po after 60 mins by glucose oxidase method relative to control; type: functional; design: scale not given: the % may be the effect or the level left; summary of the method: as §1

Structure (SMILES)	Activity (Rattus norvegicus [1])	Activity (Rattus norvegicus [5])	Activity (Rattus norvegicus [6])	also measured
O=C(/C=C/c1cccc([N+](=O)[O-])c1)c1ccc2ccccc2c1	Active	–	–	Activity (Rattus norvegicus [2]): 48%; Activity (Rattus norvegicus [3]): 88%; Activity (Rattus norvegicus [4]): Dose-dependent effect
O=C(/C=C/c1ccc([N+](=O)[O-])cc1)c1ccc2ccccc2c1	inactive	–	–	–
O=C(/C=C/c1ccc2ccccc2c1)c1ccccc1[N+](=O)[O-]	inactive	–	–	–
O=C(/C=C/c1ccc2ccccc2c1)c1cccc([N+](=O)[O-])c1	–	24%	25%	Activity (Rattus norvegicus [7]): 14%
O=C(/C=C/c1cccc2ccccc12)c1ccc([N+](=O)[O-])cc1	–	17%	21%	–
O=C(/C=C/c1cccc2ccccc12)c1cccc([N+](=O)[O-])c1	–	18%	32%	–
O=C(/C=C/c1ccc2ccccc2c1)c1ccc([N+](=O)[O-])cc1	–	22%	25%	Activity (Rattus norvegicus [7]): 19%; Activity (Rattus norvegicus [2]): 27%; Activity (Rattus norvegicus [3]): 104%; Activity (Rattus norvegicus [4]): Dose-dependent effect
O=C(/C=C/c1ccc2ccccc2c1)c1ccccc1	inactive	–	–	–
O=C(/C=C/c1ccc2ccccc2c1)c1ccc2ccccc2c1	inactive	–	–	–
